Laboratory results taken from ChEMBL document CHEMBL4665803, “Discovery of Covalent Inhibitors Targeting the Transcriptional Enhanced Associate Domain Central Pocket” (J Med Chem, 2020).
The source made the active and inactive calls. No cut-off for these calls is given here.

Experiments:
[1] = target: T1, Transcriptional enhancer factor TEF-3 (Homo sapiens, UniProt Q15561); assay: Inhibition of CPM binding to N-terminal His6-tagged human TEAD4 (217 to 434 residues) expressed in Escherichia coli BL21-CodonPlus (DE3)-RIPL cells at 12.5 uM preincubated for 10 mins followed by CPM addition and measured after 1 hr by fluorescence assay relative to control; details: time 70.0 min
T1 sequence (Q15561 whole entry, the tested form may be a part): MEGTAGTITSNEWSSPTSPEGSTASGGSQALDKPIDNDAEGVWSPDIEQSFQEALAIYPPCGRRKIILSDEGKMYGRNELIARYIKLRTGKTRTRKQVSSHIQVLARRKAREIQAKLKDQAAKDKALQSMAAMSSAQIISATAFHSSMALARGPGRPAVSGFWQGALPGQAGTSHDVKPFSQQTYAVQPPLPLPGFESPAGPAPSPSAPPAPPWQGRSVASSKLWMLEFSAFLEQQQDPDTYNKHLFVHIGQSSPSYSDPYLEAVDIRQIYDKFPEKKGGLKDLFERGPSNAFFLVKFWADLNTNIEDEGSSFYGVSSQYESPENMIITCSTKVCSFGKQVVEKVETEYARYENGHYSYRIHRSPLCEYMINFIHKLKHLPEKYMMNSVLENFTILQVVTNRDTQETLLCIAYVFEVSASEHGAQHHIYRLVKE

[2] = target: T1, Transcriptional enhancer factor TEF-3; assay: Inhibition of FITC-labeled palmitate tracer binding to N-terminal His6-tagged human TEAD4 (217 to 434 residues) expressed in Escherichia coli BL21-CodonPlus (DE3)-RIPL cells preincubated for 10 mins followed by FITC-labeled palmitate tracer addition and measured after 1 hr by fluorescence assay
Method in brief: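 FP competition in 25 mM HEPES, 150 mM NaCl, pH 6.5: serially diluted compound preincubated 10 min at room temperature with nonacylated hTEAD4, then FITC-palmitate tracer added (final 50 nM protein, 10 nM tracer); shaken 1 h at room temperature, FP at Ex/Em 485/535 nm. Tracer Kd from saturation binding.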

[3] = target: T1, Transcriptional enhancer factor TEF-3; assay: Inhibition of CPM binding to N-terminal His6-tagged human TEAD4 (217 to 434 residues) expressed in Escherichia coli BL21-CodonPlus (DE3)-RIPL cells preincubated for 10 mins followed by CPM addition and measured after 1 hr by fluorescence assay; details: for inhibition: time 70.0 min
[4] = target: T1, Transcriptional enhancer factor TEF-3; assay: Binding affinity to nonacylated N-terminal His6-tagged human TEAD4 (217 to 434 residues) expressed in Escherichia coli BL21-CodonPlus (DE3)-RIPL cells at 8 equiv after 1 hr by ESI-MS spectrophotometric analysis
Method in brief: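 Whole-protein ESI–MS: 1 μM hTEAD4 incubated 1 h at room temperature with 8 equiv compound in 25 mM HEPES, 150 mM NaCl, pH 6.5; centrifuged, injected via online desalting column to UPLC-MS; masses deconvoluted to detect adducts.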

[5] = target: T1, Transcriptional enhancer factor TEF-3; assay: Selectivity ratio of apparent IC50 for inhibition of CPM binding to N-terminal His6-tagged human TEAD4 (217 to 434 residues) expressed in Escherichia coli BL21-CodonPlus (DE3)-RIPL cells to IC50 for inhibition of FITC-labeled palmitate tracer binding to N-terminal His6-tagged human TEAD4 (217 to 434 residues) expressed in Escherichia coli BL21-CodonPlus (DE3)-RIPL cells
[6] = target: T1, Transcriptional enhancer factor TEF-3; assay: Binding affinity to nonacylated N-terminal His6-tagged human TEAD4 (217 to 434 residues) expressed in Escherichia coli BL21-CodonPlus (DE3)-RIPL cells assessed as inhibition of protein-FAM-YAP (50 to 100 residues) interaction preincubated for 10 mins followed by FAM YAP addition and measured after 1 hr by fluorescence assay
Method in brief: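 FP competition in PBS pH 7.5: serially diluted compound preincubated 10 min at room temperature with TEAD4 protein, then FAM-YAP50–100 added; shaken 1 h at room temperature, FP read at Ex/Em 485/535 nm. Final FAM/protein: nonacylated hTEAD4 2 nM/5 nM; acylated hTEAD4 3 nM/15 nM. Compound stocks 10 mM in DMSO. IC50 from curve fitting.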

[7] = target: T1, Transcriptional enhancer factor TEF-3; assay: Inhibition of TEAD4 in HEK293 cells assessed as reduction in ANKRD1 mRNA expression at 1 uM measured after 6 hrs by SYBR green dye based RT-PCR analysis relative to control; format: cell-based
Method in brief: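 HEK293 cells treated with DMSO or compound for 6 h; ANKRD1 mRNA measured by RT-qPCR relative to the DMSO control.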

[8] = target: Transcriptional enhancer factor TEF-3 (Mus musculus) (UniProt Q62296); assay: Binding affinity to nonacylated mouse TEAD4 at 0.5 mM by 1H-15N HSQC spectra analysis
Transcriptional enhancer factor TEF-3 (Mus musculus), sequence (Q62296 whole entry): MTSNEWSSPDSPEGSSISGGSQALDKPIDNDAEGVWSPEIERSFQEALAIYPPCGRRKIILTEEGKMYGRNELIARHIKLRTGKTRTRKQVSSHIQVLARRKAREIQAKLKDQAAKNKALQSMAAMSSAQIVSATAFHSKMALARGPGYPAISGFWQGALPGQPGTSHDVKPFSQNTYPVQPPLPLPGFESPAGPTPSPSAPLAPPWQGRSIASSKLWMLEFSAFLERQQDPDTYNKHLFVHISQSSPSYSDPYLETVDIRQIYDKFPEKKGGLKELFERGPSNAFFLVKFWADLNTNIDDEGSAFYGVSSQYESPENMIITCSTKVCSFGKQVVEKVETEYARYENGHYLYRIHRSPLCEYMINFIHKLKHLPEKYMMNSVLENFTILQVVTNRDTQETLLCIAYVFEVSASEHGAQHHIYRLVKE
Method in brief: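 1H–15N HSQC of 13C/15N-labeled mTEAD4, deacylated with hydroxylamine; spectra with DMSO or compound (0.5 mM) recorded at 37 °C on a 600 MHz cryoprobe instrument in 20 mM HEPES pH 7.3, 150 mM NaCl, 1 mM DTT; spectra overlaid.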

[9] = target: T1, Transcriptional enhancer factor TEF-3; assay: Binding affinity to nonacylated N-terminal His6-tagged human TEAD4 (217 to 434 residues) expressed in Escherichia coli BL21-CodonPlus (DE3)-RIPL cells assessed as melting temperature at 80 uM after 10 mins by SYPRO orange dye-based differential scanning fluorimetry method (reference value: 41 degreeC)

| Structure (SMILES) | inhibition [1] [%] | IC50 [2] [µM] | IC50 ([3]; read-out: IC50(app)) [µM] | also measured |
| --- | --- | --- | --- | --- |
| CC(C)c1ccc(C(Nc2ccccc2)c2oc(CO)cc(=O)c2O)cc1 (configuration not stated) | > 50 | 0.2 | 1 | – |
| O=c1cc(CO)oc(C(Nc2ccccc2)c2ccc(F)cc2)c1O (configuration not stated) | > 50 | 0.3 | 1.9 | – |
| NC(=O)c1ccc(NC(c2ccccc2)c2oc(CO)cc(=O)c2O)cc1 (configuration not stated) | > 50 | 0.3 | 1.7 | – |
| CSCC[C@H](NCc1oc(CO)cc(=O)c1O)C(=O)O | < 50 | – | – | IC50 ([3]; read-out: IC50): > 100 µM |
| O=c1cc(CO)oc(C(Nc2ncccn2)c2ccccc2)c1O (configuration not stated) | > 50 | 13.4 | > 100 | – |
| O=C(O)c1ccccc1Nc1cccc(C(F)(F)F)c1 | – | – | – | inhibition [3]: Dose-dependent effect |
| COc1c(C(Nc2ccccc2)c2ccccc2)oc(CO)cc1=O (configuration not stated) | < 50 | 41.6 | > 100 | Activity [4]: inactive; Ratio IC50 [5]: > 200; IC50 [6]: 9.5 µM; inhibition [7]: inactive; Activity [8]: inactive; Tm [9]: 41 °C |
| O=c1cc(CO)oc(C(Nc2ccccc2)c2ccc3ccccc3c2)c1O (configuration not stated) | > 50 | 0.2 | 1.1 | – |
| O=c1cc(CO)oc(C(Nc2cccc(F)c2)c2ccccn2)c1O (configuration not stated) | > 50 | – | – | IC50 ([3]; read-out: IC50): 8.7 µM |
| O=c1cc(CO)oc(C(Nc2ccccn2)c2ccccn2)c1O (configuration not stated) | > 50 | 16 | > 100 | – |
| O=c1cc(CO)oc(C(Nc2ccccn2)c2ccccc2)c1O (configuration not stated) | > 50 | 0.3 | 3.1 | – |
| NC(=O)c1ccc(NC(c2ccccn2)c2oc(CO)cc(=O)c2O)cc1 (configuration not stated) | > 50 | 1.1 | 9.2 | – |
| Cc1ccc(C(Nc2ccccc2)c2oc(CO)cc(=O)c2O)cc1 (configuration not stated) | > 50 | 0.2 | 1.3 | – |
| O=c1cc(CO)oc(C(Nc2ccccn2)c2cccnc2)c1O (configuration not stated) | > 50 | 14.7 | > 100 | – |
| O=c1cc(CO)oc(C(Nc2ccccc2)c2ccccc2F)c1O (configuration not stated) | > 50 | 0.1 | 0.7 | – |
| O=C(O)c1cccnc1Nc1cccc(C(F)(F)F)c1 [NIFLUMIC ACID] | – | 5.9 | 41.9 | inhibition [3]: Dose-dependent effect |
| Cc1ccnc(NC(c2ccccc2)c2oc(CO)cc(=O)c2O)c1 (configuration not stated) | > 50 | 0.3 | 2.4 | – |
| CCOC(=O)C1CCCN(Cc2oc(CO)cc(=O)c2O)C1 (configuration not stated) | < 50 | – | – | IC50 ([3]; read-out: IC50): > 100 µM |
| CC(C)C(Nc1ccccc1)c1oc(CO)cc(=O)c1O (configuration not stated) | > 50 | 38.1 | > 100 | – |

| Structure (SMILES) | inhibition [1] [%] | IC50 [2] [µM] | IC50 ([3]; read-out: IC50(app)) [µM] | also measured |
| --- | --- | --- | --- | --- |
| O=c1cc(CO)oc(C(NCc2ccccc2)c2ccccc2)c1O (configuration not stated) | > 50 | 0.4 | 4 | – |
| O=c1cc(CO)oc(C(Nc2ccccc2)c2ccccn2)c1O (configuration not stated) | > 50 | 0.5 | 18.9 | – |
| CC(C)NC(c1ccccc1)c1oc(CO)cc(=O)c1O (configuration not stated) | > 50 | 1.5 | 16.8 | – |
| O=c1cc(CO)oc(CNc2ccccc2)c1O | > 50 | 36.4 | > 100 | – |
| O=c1cc(CO)oc(C(Nc2nccs2)c2ccccc2)c1O (configuration not stated) | > 50 | 5.6 | 53.4 | Tm [9]: 41 °C |
| O=c1cc(CO)oc(C(Nc2ccccn2)c2ccc(Br)cc2)c1O (configuration not stated) | > 50 | 0.4 | 3.7 | Tm [9]: 39 °C |
| O=c1cc(CO)oc(CN2CCN(c3ccccn3)CC2)c1O | < 50 | – | – | IC50 ([3]; read-out: IC50): > 100 µM |
| O=C(CCl)c1ccccc1Nc1cccc(C(F)(F)F)c1 | – | 14.1 | 0.8 | inhibition [3]: Dose-dependent effect |
| O=c1cc(CO)oc(C(Nc2ccccn2)c2ccccc2F)c1O (configuration not stated) | > 50 | 0.3 | 3.2 | IC50 ([3]; read-out: IC50): 3.2 µM |
| O=c1cc(CO)oc(C(Nc2ccccc2)c2ccc(Br)cc2)c1O (configuration not stated) | > 50 | 0.2 | 1.2 | – |
| NC(=O)c1ccc(C(Nc2ccccc2)c2oc(CO)cc(=O)c2O)cc1 (configuration not stated) | > 50 | 0.3 | 1.5 | – |
| CCCCCCCCCCCCCCCC(=O)O | – | – | – | inhibition [3]: Dose-dependent effect |
| O=c1cc(CO)oc(C(Nc2nc3ccccc3[nH]2)c2ccccc2)c1O (configuration not stated) | > 50 | 6.4 | > 100 | – |
| O=c1cc(CO)oc(C(Nc2nccs2)c2ccc(F)cc2)c1O (configuration not stated) | > 50 | – | – | IC50 ([3]; read-out: IC50): 43.1 µM |
| O=c1cc(CO)oc(C(Nc2ccccc2)C2CCCCC2)c1O (configuration not stated) | > 50 | 22.6 | > 100 | – |
| O=c1cc(CO)oc(C(c2ccccc2)N2Cc3ccccc3C2)c1O (configuration not stated) | > 50 | 0.9 | 13.2 | – |
| O=c1cc(CO)oc(C(Nc2cccc(F)c2)c2ccccc2)c1O (configuration not stated) | > 50 | 0.2 | 1.5 | – |
| COc1c(C(Nc2ccccn2)c2ccccc2F)oc(CO)cc1=O (configuration not stated) | < 50 | 49.9 | > 100 | Ratio IC50 [5]: > 200 |
